Measured values: ChEMBL document CHEMBL4673206, “Truncated Latrunculins as Actin Inhibitors Targeting Plasmodium falciparum Motility and Host Cell Invasion” (J Med Chem, 2016)

How the values were obtained:
[1] = Inhibition of actin polymerisation in trophozoite-stage of plasmodium falciparum infected in human erythrocytes assessed as parasite growth inhibition measured after 72 hrs by SYBR dye based FACSort flow cytometry analysis; format: cell-based
Procedure, shortened: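 Mature pigmented trophozoites at 0.1% parasitemia, 2% hematocrit, exposed to compound over two invasion cycles for 72 h at 37°C. Fixed with 0.25% glutaraldehyde for 1 h at room temperature, washed, stained with SYBR green, and counted by flow cytometry. Triplicate wells.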

[2] = Selectivity index, ratio of CC50 for cytotoxicity against human HepG2 cells to EC50 for inhibition of actin polymerisation in trophozoite-stage of plasmodium falciparum; format: toxicity, cell-based; details: read-out: Ratio CC50/EC50
HepG2 = test: Cytotoxicity against human HepG2 cells assessed as reduction in cell viability incubated for 24 hrs by resazurin staining based assay; details: hepg2, 24 h
Procedure, shortened: (§1)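 HEK293 and HepG2 seeded at 3000 and 5000 cells/well in DMEM with 10% FBS and left to attach 24 h (37°C, 5% CO2). Compounds added as a 1:3 serial dilution from 100 µM top concentration (0.5% DMSO final, 5% FBS final) for 24 h. Resazurin 10 µM added, 3 h, fluorescence at 560/590. Viability normalised to untreated and 100 µM tamoxifen wells; triplicate wells.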

HEK293 = test: Cytotoxicity against HEK293 cells assessed as reduction in cell viability incubated for 24 hrs by resazurin staining based assay; details: human, hek293, 24 h; procedure, shortened: as §1
G-actin polymerization [3] = test: Inhibition of KMEI-induced pyrene-labelled G-actin polymerization (unknown origin) at 10 uM preincubated for 1 min followed by KMEI addition and measured at 15 secs interval for 90 mins by spectrofluorimetric analysis relative to control; details: human, time 91 min
Procedure, shortened: (§2)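 Converted to Mg2+ form with EGTA/MgCl2 for 2 min at room temperature; final actin 2.5 µM. Compound in DMSO added for 1 min, then polymerisation started with KMEI (50 mM KCl, 10 mM imidazole pH 7, 1 mM MgCl2, 1 mM EGTA). Fluorescence ex 365/em 407 nm read every 15 s for 90 min; triplicate.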

[4] = Selectivity index, ratio of CC50 for cytotoxicity against human HEK293 cells to EC50 for inhibition of actin polymerisation in trophozoite-stage of plasmodium falciparum; format: toxicity, cell-based; details: read-out: Ratio CC50/EC50
G-actin polymerization [5] = test: Inhibition of KMEI-induced pyrene-labelled G-actin polymerization (unknown origin) at 100 uM preincubated for 1 min followed by KMEI addition and measured at 15 secs interval for 90 mins by spectrofluorimetric analysis relative to control; details: human, time 91 min; procedure, shortened: as §2
[6] = Inhibition of actin polymerisation in Toxoplasma gondii RH infected in human HFF cells assessed as reduction in invasion incubated for 20 mins prior to infection in HFF cells followed by 1 hr incubation under 5% CO2 and subsequent incubation for 72 hrs in DMEM medium 5% CO2 by crystal violet staining based analysis

COc1ccc(CN2C(=O)SC[C@H]2C2(OC)CC(OC(=O)c3ccc(-c4cccs4)cc3)CCO2)cc1 (mixture of isomers)
EC50 [1]: 24 µM

COc1ccc(CN2C(=O)SC[C@H]2C2(OC)CC(OC(=O)c3ccccc3-c3cccc4ccccc34)CCO2)cc1 (mixture of isomers)
selectivity ratio [2]: 15
CC50 (HepG2): 90 µM
CC50 (HEK293): 99 µM
inhibition at 1.5 h, 10 µM (G-actin polymerization [3]): < 10%
EC50 [1]: 7 µM
selectivity ratio [4]: 17
inhibition at 1.5 h, 100 µM (G-actin polymerization [5]): < 10%
EC50 [6]: 16 µM

COc1ccc(CN2C(=O)SC[C@H]2C2(OC)CC(OC(=O)c3cccc(-c4cccs4)c3)CCO2)cc1 (mixture of isomers)
EC50 [1]: 18 µM

COc1ccc(CN2C(=O)SC[C@H]2C2(OC)CC(OC(=O)c3ccccc3)CCO2)cc1 (mixture of isomers)
EC50 [1]: 31 µM

COc1ccc(CN2C(=O)SC[C@H]2C2(OC)CC(OC(=O)c3ccccc3-c3cccs3)CCO2)cc1 (mixture of isomers)
inhibition at 1.5 h, 10 µM (G-actin polymerization [3]): < 10%
EC50 [1]: 7 µM
inhibition at 1.5 h, 100 µM (G-actin polymerization [5]): < 10%
EC50 [6]: 19 µM

COc1ccc(CN2C(=O)SC[C@H]2C2(OC)CC(OC(=O)c3cccc(I)c3)CCO2)cc1 (mixture of isomers)
EC50 [1]: 49 µM

COc1ccc(CN2C(=O)SC[C@H]2C2(OC)CC(OC(=O)C3CCCC3)CCO2)cc1 (mixture of isomers)
EC50 [1]: 66 µM
EC50 [6]: > 100 µM

COc1ccc(CN2C(=O)SC[C@H]2C2(OC)CC(OC(=O)c3ccc(I)cc3)CCO2)cc1 (mixture of isomers)
EC50 [1]: 49 µM

COc1ccc(CN2C(=O)SC[C@H]2C2(OC)CC(OC(=O)c3ccccc3I)CCO2)cc1 (mixture of isomers)
inhibition at 1.5 h, 10 µM (G-actin polymerization [3]): < 10%
EC50 [1]: 17 µM
inhibition at 1.5 h, 100 µM (G-actin polymerization [5]): < 10%

CCCCC(=O)OC1CCOC(OC)([C@@H]2CSC(=O)N2Cc2ccc(OC)cc2)C1 (mixture of isomers)
selectivity ratio [2]: 1
CC50 (HepG2): 111 µM
CC50 (HEK293): 103 µM
EC50 [1]: 66 µM
selectivity ratio [4]: 1
EC50 [6]: > 100 µM

COc1ccc(CN2C(=O)SC[C@H]2C2(OC)CC(OC(=O)c3ccc(C)cc3-c3cccs3)CCO2)cc1 (mixture of isomers)
EC50 [1]: 15 µM

COc1ccc(CN2C(=O)SC[C@H]2C2(OC)CC(OC(=O)c3ccccc3C3=CCCCC3)CCO2)cc1 (mixture of isomers)
selectivity ratio [2]: 15
CC50 (HepG2): 123 µM
CC50 (HEK293): 109 µM
inhibition at 1.5 h, 10 µM (G-actin polymerization [3]): < 10%
EC50 [1]: 7 µM
selectivity ratio [4]: 14
inhibition at 1.5 h, 100 µM (G-actin polymerization [5]): < 10%
EC50 [6]: 16 µM

CCC/C=C/c1ccccc1C(=O)OC1CCOC(OC)([C@@H]2CSC(=O)N2Cc2ccc(OC)cc2)C1 (mixture of isomers)
EC50 [1]: 49 µM

COc1ccc(CN2C(=O)SC[C@H]2C2(OC)CC(OC(=O)c3ccc(C)cc3-c3ccccc3)CCO2)cc1 (mixture of isomers)
EC50 [1]: 13 µM

C/C1=C/C(=O)O[C@@H]2C[C@@H](CC[C@H](C)/C=C\CC1)O[C@@](O)([C@@H]1CSC(=O)N1)C2 [LATRUNCULIN B]
inhibition at 1.5 h, 10 µM (G-actin polymerization [3]): 100%
EC50 [1]: 44 µM
inhibition at 1.5 h, 100 µM (G-actin polymerization [5]): 100%

COc1ccc(CN2C(=O)SC[C@H]2C2(OC)CC(OC(=O)c3cc(C)ccc3-c3cccs3)CCO2)cc1 (mixture of isomers)
EC50 [1]: 10 µM

COc1ccc(CN2C(=O)SC[C@H]2C2(OC)CC(OC(=O)c3ccco3)CCO2)cc1 (mixture of isomers)
EC50 [1]: 62 µM

COc1ccc(CN2C(=O)SC[C@H]2C2(OC)CC(O)CCO2)cc1 (stereo not given in full)
EC50 [1]: > 100 µM
